Data taken from ChEMBL document CHEMBL5058577, “EUbOPEN Chemogenomics Library 2 (Multiplex)” (2022).

Tested on: U2OS
Assay: Multiplex assay against U2OS
Type: toxicity, cell-based
Details: human
Summary of the method: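 Per cents of healthy-nucleus cells form the tubulin, mitochondrial-mass and membrane-permeability phenotype values. Live cells were stained at seeding with Hoechst33342, BioTracker Green Microtubule Cytoskeleton Dye, MitoTracker Red and Annexin V Alexa Fluor 680. After compound addition they were imaged on a CQ1 microscope at 37°C and 5% CO2, and CellPathfinder machine-learning gating split them into Hoechst high-intensity objects or normal cells, normal cells into healthy, pyknosed or fragmented nuclei, and pyknosed cells into mitotic or apoptotic.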

[1] = 12 h, 1 µM, compound concentration 1 uM, replicate 1
[2] = 12 h, 1 µM, compound concentration 1 uM, replicate 2
[3] = 12 h, 10 µM, compound concentration 10 uM, replicate 1
[4] = 12 h, 10 µM, compound concentration 10 uM, replicate 2
[5] = 24 h, 1 µM, compound concentration 1 uM, replicate 1
[6] = 24 h, 1 µM, compound concentration 1 uM, replicate 2
[7] = 24 h, 10 µM, compound concentration 10 uM, replicate 1
[8] = 24 h, 10 µM, compound concentration 10 uM, replicate 2
[9] = 48 h, 1 µM, compound concentration 1 uM, replicate 1
[10] = 48 h, 1 µM, compound concentration 1 uM, replicate 2
[11] = 48 h, 10 µM, compound concentration 10 uM, replicate 1
[12] = 48 h, 10 µM, compound concentration 10 uM, replicate 2

## Cc1cc(O)c(-c2ccc([C@@H](C)CN(C)C)cc2)c2c1[nH]c(=O)c1sccc12
[1]
  Population Apoptotic (%): 80%
  Population Fragmented Nuclei (%): 38%
  Population Healthy Nuclei (%): 48%
  Population Hoechst High Intensity Objects (%): 4%
  Population Membrane Permeable-Phenotype (%): 21%
  Population Mitochondria Different-Phenotype (%): 17%
  Population Mitotic Cells (%): 19%
  Population Normal (%): 95%
  Population Pyknosed Nuclei (%): 12%
  Population Tubulin-Different-Phenotype (%): 12%
  Total Cell Count: 252
[2]
  Population Apoptotic (%): 70%
  Population Fragmented Nuclei (%): 25%
  Population Healthy Nuclei (%): 63%
  Population Hoechst High Intensity Objects (%): 2%
  Population Membrane Permeable-Phenotype (%): 9%
  Population Mitochondria Different-Phenotype (%): 14%
  Population Mitotic Cells (%): 30%
  Population Normal (%): 97%
  Population Pyknosed Nuclei (%): 11%
  Population Tubulin-Different-Phenotype (%): 14%
  Total Cell Count: 89
[3]
  Population Apoptotic (%): 64%
  Population Fragmented Nuclei (%): 28%
  Population Healthy Nuclei (%): 50%
  Population Hoechst High Intensity Objects (%): 4%
  Population Membrane Permeable-Phenotype (%): 54%
  Population Mitochondria Different-Phenotype (%): 62%
  Population Mitotic Cells (%): 35%
  Population Normal (%): 95%
  Population Pyknosed Nuclei (%): 21%
  Population Tubulin-Different-Phenotype (%): 72%
  Total Cell Count: 222
[4]
  Population Apoptotic (%): 69%
  Population Fragmented Nuclei (%): 20%
  Population Healthy Nuclei (%): 56%
  Population Hoechst High Intensity Objects (%): 8%
  Population Membrane Permeable-Phenotype (%): 22%
  Population Mitochondria Different-Phenotype (%): 61%
  Population Mitotic Cells (%): 30%
  Population Normal (%): 91%
  Population Pyknosed Nuclei (%): 22%
  Population Tubulin-Different-Phenotype (%): 45%
  Total Cell Count: 110
[5]
  Population Apoptotic (%): 92%
  Population Fragmented Nuclei (%): 43%
  Population Healthy Nuclei (%): 34%
  Population Hoechst High Intensity Objects (%): 8%
  Population Membrane Permeable-Phenotype (%): 20%
  Population Mitochondria Different-Phenotype (%): 25%
  Population Mitotic Cells (%): 7%
  Population Normal (%): 91%
  Population Pyknosed Nuclei (%): 21%
  Population Tubulin-Different-Phenotype (%): 19%
  Total Cell Count: 256
[6]
  Population Apoptotic (%): 100%
  Population Fragmented Nuclei (%): 41%
  Population Healthy Nuclei (%): 41%
  Population Hoechst High Intensity Objects (%): 6%
  Population Membrane Permeable-Phenotype (%): 15%
  Population Mitochondria Different-Phenotype (%): 21%
  Population Mitotic Cells (%): 0%
  Population Normal (%): 93%
  Population Pyknosed Nuclei (%): 17%
  Population Tubulin-Different-Phenotype (%): 12%
  Total Cell Count: 83
[7]
  Population Apoptotic (%): 81%
  Population Fragmented Nuclei (%): 36%
  Population Healthy Nuclei (%): 35%
  Population Hoechst High Intensity Objects (%): 9%
  Population Membrane Permeable-Phenotype (%): 16%
  Population Mitochondria Different-Phenotype (%): 70%
  Population Mitotic Cells (%): 18%
  Population Normal (%): 90%
  Population Pyknosed Nuclei (%): 27%
  Population Tubulin-Different-Phenotype (%): 47%
  Total Cell Count: 210
[8]
  Population Apoptotic (%): 82%
  Population Fragmented Nuclei (%): 40%
  Population Healthy Nuclei (%): 31%
  Population Hoechst High Intensity Objects (%): 12%
  Population Membrane Permeable-Phenotype (%): 25%
  Population Mitochondria Different-Phenotype (%): 62%
  Population Mitotic Cells (%): 17%
  Population Normal (%): 87%
  Population Pyknosed Nuclei (%): 28%
  Population Tubulin-Different-Phenotype (%): 34%
  Total Cell Count: 118
[9]
  Population Apoptotic (%): 96%
  Population Fragmented Nuclei (%): 53%
  Population Healthy Nuclei (%): 18%
  Population Hoechst High Intensity Objects (%): 17%
  Population Membrane Permeable-Phenotype (%): 23%
  Population Mitochondria Different-Phenotype (%): 25%
  Population Mitotic Cells (%): 3%
  Population Normal (%): 82%
  Population Pyknosed Nuclei (%): 27%
  Population Tubulin-Different-Phenotype (%): 25%
  Total Cell Count: 250
[10]
  Population Apoptotic (%): 100%
  Population Fragmented Nuclei (%): 64%
  Population Healthy Nuclei (%): 19%
  Population Hoechst High Intensity Objects (%): 15%
  Population Membrane Permeable-Phenotype (%): 35%
  Population Mitochondria Different-Phenotype (%): 35%
  Population Mitotic Cells (%): 0%
  Population Normal (%): 84%
  Population Pyknosed Nuclei (%): 15%
  Total Cell Count: 120
[11]
  Population Apoptotic (%): 96%
  Population Fragmented Nuclei (%): 50%
  Population Healthy Nuclei (%): 17%
  Population Hoechst High Intensity Objects (%): 20%
  Population Membrane Permeable-Phenotype (%): 25%
  Population Mitochondria Different-Phenotype (%): 45%
  Population Mitotic Cells (%): 3%
  Population Normal (%): 79%
  Population Pyknosed Nuclei (%): 31%
  Population Tubulin-Different-Phenotype (%): 32%
  Total Cell Count: 220
[12]
  Population Apoptotic (%): 100%
  Population Fragmented Nuclei (%): 54%
  Population Healthy Nuclei (%): 13%
  Population Hoechst High Intensity Objects (%): 15%
  Population Membrane Permeable-Phenotype (%): 64%
  Population Mitochondria Different-Phenotype (%): 50%
  Population Mitotic Cells (%): 0%
  Population Normal (%): 84%
  Population Tubulin-Different-Phenotype (%): 64%
  Total Cell Count: 120

## COc1cc2nc(N3CCN(C(=O)COc4c(OC)cccc4C(C)C)CC3)nc(N)c2cc1OC.Cl.Cl
[1]
  Population Apoptotic (%): 67%
  Population Fragmented Nuclei (%): 21%
  Population Healthy Nuclei (%): 66%
  Population Hoechst High Intensity Objects (%): 3%
  Population Membrane Permeable-Phenotype (%): 10%
  Population Mitochondria Different-Phenotype (%): 5%
  Population Mitotic Cells (%): 32%
  Population Normal (%): 96%
  Population Pyknosed Nuclei (%): 11%
  Population Tubulin-Different-Phenotype (%): 6%
  Total Cell Count: 256
[2]
  Population Apoptotic (%): 33%
  Population Fragmented Nuclei (%): 10%
  Population Healthy Nuclei (%): 84%
  Population Hoechst High Intensity Objects (%): 2%
  Population Mitochondria Different-Phenotype (%): 6%
  Population Mitotic Cells (%): 66%
  Population Normal (%): 97%
  Population Pyknosed Nuclei (%): 4%
  Total Cell Count: 136
[3]
  Population Apoptotic (%): 55%
  Population Fragmented Nuclei (%): 30%
  Population Healthy Nuclei (%): 43%
  Population Hoechst High Intensity Objects (%): 3%
  Population Membrane Permeable-Phenotype (%): 60%
  Population Mitochondria Different-Phenotype (%): 55%
  Population Mitotic Cells (%): 44%
  Population Normal (%): 96%
  Population Pyknosed Nuclei (%): 25%
  Population Tubulin-Different-Phenotype (%): 75%
  Total Cell Count: 233
[4]
  Population Apoptotic (%): 66%
  Population Fragmented Nuclei (%): 19%
  Population Healthy Nuclei (%): 48%
  Population Hoechst High Intensity Objects (%): 0%
  Population Membrane Permeable-Phenotype (%): 54%
  Population Mitochondria Different-Phenotype (%): 65%
  Population Mitotic Cells (%): 33%
  Population Normal (%): 99%
  Population Pyknosed Nuclei (%): 32%
  Population Tubulin-Different-Phenotype (%): 68%
  Total Cell Count: 151
[5]
  Population Apoptotic (%): 84%
  Population Fragmented Nuclei (%): 21%
  Population Healthy Nuclei (%): 67%
  Population Hoechst High Intensity Objects (%): 3%
  Population Membrane Permeable-Phenotype (%): 6%
  Population Mitochondria Different-Phenotype (%): 8%
  Population Mitotic Cells (%): 15%
  Population Normal (%): 96%
  Population Pyknosed Nuclei (%): 11%
  Population Tubulin-Different-Phenotype (%): 4%
  Total Cell Count: 297
[6]
  Population Apoptotic (%): 80%
  Population Fragmented Nuclei (%): 15%
  Population Healthy Nuclei (%): 77%
  Population Hoechst High Intensity Objects (%): 0%
  Population Membrane Permeable-Phenotype (%): 10%
  Population Mitochondria Different-Phenotype (%): 7%
  Population Mitotic Cells (%): 20%
  Population Normal (%): 99%
  Population Pyknosed Nuclei (%): 6%
  Population Tubulin-Different-Phenotype (%): 5%
  Total Cell Count: 154
[7]
  Population Apoptotic (%): 76%
  Population Fragmented Nuclei (%): 30%
  Population Healthy Nuclei (%): 36%
  Population Hoechst High Intensity Objects (%): 9%
  Population Membrane Permeable-Phenotype (%): 40%
  Population Mitochondria Different-Phenotype (%): 49%
  Population Mitotic Cells (%): 24%
  Population Normal (%): 90%
  Population Pyknosed Nuclei (%): 33%
  Population Tubulin-Different-Phenotype (%): 50%
  Total Cell Count: 246
[8]
  Population Apoptotic (%): 87%
  Population Fragmented Nuclei (%): 20%
  Population Healthy Nuclei (%): 40%
  Population Hoechst High Intensity Objects (%): 12%
  Population Membrane Permeable-Phenotype (%): 49%
  Population Mitochondria Different-Phenotype (%): 50%
  Population Mitotic Cells (%): 12%
  Population Normal (%): 87%
  Population Pyknosed Nuclei (%): 39%
  Population Tubulin-Different-Phenotype (%): 60%
  Total Cell Count: 185
[9]
  Population Apoptotic (%): 83%
  Population Fragmented Nuclei (%): 20%
  Population Healthy Nuclei (%): 70%
  Population Hoechst High Intensity Objects (%): 2%
  Population Membrane Permeable-Phenotype (%): 6%
  Population Mitochondria Different-Phenotype (%): 6%
  Population Mitotic Cells (%): 16%
  Population Normal (%): 97%
  Population Pyknosed Nuclei (%): 8%
  Population Tubulin-Different-Phenotype (%): 4%
  Total Cell Count: 441
[10]
  Population Apoptotic (%): 75%
  Population Fragmented Nuclei (%): 16%
  Population Healthy Nuclei (%): 72%
  Population Hoechst High Intensity Objects (%): 3%
  Population Membrane Permeable-Phenotype (%): 7%
  Population Mitotic Cells (%): 25%
  Population Normal (%): 96%
  Population Pyknosed Nuclei (%): 11%
  Population Tubulin-Different-Phenotype (%): 6%
  Total Cell Count: 225
[11]
  Population Apoptotic (%): 88%
  Population Fragmented Nuclei (%): 40%
  Population Healthy Nuclei (%): 21%
  Population Hoechst High Intensity Objects (%): 31%
  Population Membrane Permeable-Phenotype (%): 13%
  Population Mitochondria Different-Phenotype (%): 30%
  Population Mitotic Cells (%): 11%
  Population Normal (%): 68%
  Population Pyknosed Nuclei (%): 38%
  Population Tubulin-Different-Phenotype (%): 13%
  Total Cell Count: 296
[12]
  Population Apoptotic (%): 93%
  Population Fragmented Nuclei (%): 24%
  Population Healthy Nuclei (%): 23%
  Population Hoechst High Intensity Objects (%): 32%
  Population Membrane Permeable-Phenotype (%): 27%
  Population Mitochondria Different-Phenotype (%): 10%
  Population Mitotic Cells (%): 6%
  Population Normal (%): 67%
  Population Pyknosed Nuclei (%): 51%
  Population Tubulin-Different-Phenotype (%): 24%
  Total Cell Count: 180
